Assay [1] is described as follows: Antiproliferative activity against human MEC1 cells after 72 hrs by Celltiter-Glo assay. The format is functional. Conditions: MEC1, 72 h. In short, it runs like this:
(§1)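 Cells seeded at 3000/well in 96-well plates, exposed to serially diluted compound for 72 h at 37 °C, 5% CO2. Viability read by CellTiter-Glo luminescence and normalized to DMSO control. GI50 derived from curve fit, mean of three independent measurements. Culture media: DMEM/10% FBS for adherent lines; IMDM for MV4-11 and MEC-1/2; RPMI 1640 for suspension lines and CHL.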

The nature of assay [2]: Antiproliferative activity against Chinese hamster CHL cells after 72 hrs by Celltiter-Glo assay. To be noted: Cricetulus griseus.
For a further assay, the system named is MV4-11. Briefly: Antiproliferative activity against human MV4-11 cells after 72 hrs by Celltiter-Glo assay. To be noted: MV4-11, 72 h. The format is functional. In short, it runs like this:
as §1

For a further assay, the target named is CDK9/Cyclin K (Homo sapiens, UniProt P50750). Nature of the assay: Inhibition of CDK9/Cyclin K (unknown origin) using PDKtide as substrate incubated at 37 degreeC for 1 hr followed by incubation at room temperature for 5 mins by ADP-Glo reagent based luminescence assay. Format: protein-complex assay.

The structures appear in SMILES notation.

The text below walks through data of ChEMBL document CHEMBL4261600 (Eur J Med Chem, 2018).

Chain of CDK9/Cyclin K (P50750 whole entry): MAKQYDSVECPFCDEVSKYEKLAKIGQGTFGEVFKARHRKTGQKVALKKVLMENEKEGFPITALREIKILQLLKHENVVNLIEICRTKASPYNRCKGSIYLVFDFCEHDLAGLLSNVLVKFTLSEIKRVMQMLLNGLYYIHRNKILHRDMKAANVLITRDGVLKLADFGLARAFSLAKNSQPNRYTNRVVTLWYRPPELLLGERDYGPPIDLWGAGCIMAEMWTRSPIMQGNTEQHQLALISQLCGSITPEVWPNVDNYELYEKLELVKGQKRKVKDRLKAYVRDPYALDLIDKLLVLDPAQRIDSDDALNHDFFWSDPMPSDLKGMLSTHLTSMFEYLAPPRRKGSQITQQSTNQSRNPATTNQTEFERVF
Chain of CDK9/Cyclin K (O75909 whole entry, further chain): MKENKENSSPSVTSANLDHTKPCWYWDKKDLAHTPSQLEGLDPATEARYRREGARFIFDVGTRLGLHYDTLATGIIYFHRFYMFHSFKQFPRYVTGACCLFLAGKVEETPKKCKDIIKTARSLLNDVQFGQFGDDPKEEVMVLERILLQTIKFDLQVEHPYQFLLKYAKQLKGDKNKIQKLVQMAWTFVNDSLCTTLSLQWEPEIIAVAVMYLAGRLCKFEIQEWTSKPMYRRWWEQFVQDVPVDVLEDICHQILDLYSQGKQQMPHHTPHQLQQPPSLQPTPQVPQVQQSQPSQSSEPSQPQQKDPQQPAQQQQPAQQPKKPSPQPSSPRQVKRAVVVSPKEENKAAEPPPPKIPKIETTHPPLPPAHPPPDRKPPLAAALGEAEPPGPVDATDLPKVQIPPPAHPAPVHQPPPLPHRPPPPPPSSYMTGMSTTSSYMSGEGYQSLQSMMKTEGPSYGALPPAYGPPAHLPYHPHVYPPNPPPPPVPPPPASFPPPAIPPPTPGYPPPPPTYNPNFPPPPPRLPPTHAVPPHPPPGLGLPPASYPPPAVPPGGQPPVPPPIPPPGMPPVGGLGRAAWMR

Consider `Clc1cnc(Nc2ccccc2)cc1-c1csc(NCC2CCOCC2)n1`, for which the GI50 (in assay [1]; in assay [2]; in the assay on MV4-11) was greater than 10000 nM each time. The same molecule registered an IC50 against CDK9/Cyclin K of 238 nM.

Regarding `COCCNc1cc(-c2csc(NCC3CCOCC3)n2)c(Cl)cn1`, the GI50 (in assay [1]; in assay [2]; in the assay on MV4-11) was greater than 10000 nM throughout. Besides, on CDK9/Cyclin K, the IC50 is 1040 nM.

Consider `COCCN[C@H]1CC[C@H](Nc2cc(-c3csc(NCC4CC4)n3)c(Cl)cn2)CC1`, for which the figures for the GI50 (in assay [1]; in assay [2]; in the assay with MV4-11) were 890 nM, 1400 nM and 740 nM, respectively. In addition, it took 96 nM to reach half-maximal inhibition against CDK9/Cyclin K (IC50).

Take `COCCN[C@H]1CC[C@H](Nc2cc(-c3csc(NCc4ccc(F)cc4)n3)c(Cl)cn2)CC1`: the GI50 was found to be 450 nM in assay [1], 1100 nM in assay [2] and 880 nM in the assay with MV4-11. At CDK9/Cyclin K, this molecule returned an IC50 of 2 nM.

With `N[C@H]1CC[C@H](CNc2cc(-c3csc(NCC4CCOCC4)n3)c(Cl)cn2)CC1`, the results for the GI50 (in assay [1]; in assay [2]; with MV4-11) were greater than 10000 nM, 3900 nM and 1900 nM, respectively. At CDK9/Cyclin K, this molecule displayed an IC50 of 84 nM.

Take `COCCN[C@H]1CC[C@H](Nc2cc(-c3csc(NCC4C5CC6CC(C5)CC4C6)n3)c(Cl)cn2)CC1` (stereo partly drawn): the concentration for 50% growth inhibition (GI50) in assay [1] stood at 6310 nM; in assay [2] it was 2040 nM; in the assay with MV4-11 it was 3460 nM. Moreover, at CDK9/Cyclin K, it took 94 nM to reach half-maximal inhibition (IC50).

Take `O=C(Nc1cc(-c2csc(NCC3CCOCC3)n2)c(Cl)cn1)c1ccc(F)cc1`: the GI50 in assay [1] turned out to be 3600 nM; in assay [2] it was 930 nM; in the assay with MV4-11 it was 550 nM. Also, it took 2300 nM to reach half-maximal inhibition on CDK9/Cyclin K (IC50).

`CNc1nc(-c2cc(N[C@H]3CC[C@H](NCCOC)CC3)ncc2Cl)cs1`: the GI50 is 1400 nM in assay [1], 1900 nM in assay [2] and 530 nM with MV4-11. In addition, the IC50 at CDK9/Cyclin K stood at 101 nM.

Take `COCCN[C@H]1CC[C@H](Nc2cc(-c3csc(NCc4ccccc4)n3)c(Cl)cn2)CC1`: the GI50 in assay [1] was found to be 470 nM; in assay [2], 1000 nM; with MV4-11, 330 nM. The molecule also came in with an IC50 against CDK9/Cyclin K of 14 nM.

For `CC(=O)N[C@H]1CC[C@H](Nc2cc(-c3csc(NCC4CCOCC4)n3)c(Cl)cn2)CC1`, the GI50 in assay [1] was greater than 10000 nM; in assay [2], greater than 10000 nM; with MV4-11 it was 3600 nM. Also, the IC50 on CDK9/Cyclin K worked out at 101 nM.

With `COCCN[C@H]1CC[C@H](Nc2cc(-c3csc(NCC4CCCC4)n3)c(Cl)cn2)CC1`, the values for the GI50 (in assay [1]; in assay [2]; in the assay on MV4-11) were 2940 nM, greater than 10000 nM and 2160 nM, respectively. The IC50 against CDK9/Cyclin K came to 80 nM.

As for `COCCN[C@H]1CC[C@H](Nc2cc(-c3csc(NCC4CCOCC4)n3)c(Cl)cn2)CC1`, the GI50 in assay [1] came to 1240 nM; in assay [2], 534 nM; in the assay with MV4-11, 170 nM. The molecule further showed an IC50 on CDK9/Cyclin K of 2 nM.

On to `COCCN[C@H]1CC[C@H](Nc2cc(-c3csc(NCC4CCOC4)n3)c(Cl)cn2)CC1` (stereo partly drawn), for which the GI50 was 883 nM in assay [1], greater than 10000 nM in assay [2] and 493 nM in the assay with MV4-11. For the same molecule, it took 90 nM to reach half-maximal inhibition on CDK9/Cyclin K (IC50).

With `COCC(=O)N[C@H]1CC[C@H](Nc2cc(-c3csc(NCC4CCOCC4)n3)c(Cl)cn2)CC1`, the GI50 (in assay [1]; in assay [2]; with MV4-11) was greater than 10000 nM each time. It took 1890 nM to reach half-maximal inhibition on CDK9/Cyclin K (IC50).

Take `COCCCN[C@H]1CC[C@H](Nc2cc(-c3csc(NCC4CCOCC4)n3)c(Cl)cn2)CC1`: the GI50 came out at 2610 nM in assay [1], 2030 nM in assay [2] and 1090 nM in the assay with MV4-11. Further, half-maximal inhibition against CDK9/Cyclin K (IC50) was put at 12 nM.

Take `COCCN[C@H]1CC[C@H](Nc2cc(-c3csc(NCC4CCOCC4)n3)ccn2)CC1`: the GI50 is 2500 nM in assay [1], 1200 nM in assay [2] and 910 nM with MV4-11. Also, at CDK9/Cyclin K, the IC50 was 114 nM.

As to `COCCN[C@H]1CC[C@H](Nc2cc(-c3csc(NCC(F)(F)F)n3)c(Cl)cn2)CC1`, the GI50 in assay [1] is 1100 nM; in assay [2], 877 nM; in the assay on MV4-11, 752 nM. For the same molecule, at CDK9/Cyclin K, it took 17 nM to reach half-maximal inhibition (IC50).
